First the molecules themselves.
B1: tRNA (parent)
chain: GUUCCGUUGGCGUAAUGGUAACGCGUCUCCCUCCUAAGGAGAAGACUGCGGGUUCGAGUCCCGUACGGAACG

In the series the parent is B1. As to the kind of experiment: yeast fitness, log relative to wild type (ln ratio); higher = fitter; tRNA-Arg(CCU), competitive growth, 37 C, 1 M NaCl. In outline:
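Fitness is the natural log of each genotype's generations divided by the wild type's. Generations were derived as OD-scaled log2 output/input frequency from 125 bp paired-end Illumina counts, weighting replicates by inverse variance. Pools of the tRNA-Arg(CCU) variant library, on a HIS3 centromeric plasmid in BY4742 lacking the chromosomal gene, grew ~6.5 generations (~26.5 h) in SC-HIS 1M NaCl at 37 °C after 4 generations in SC-HIS at 30 °C.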
Regarding AUUCCUUUGGCGUAAUGGUAACGCGUCUCCCUCCUAAGGAGAAGACUGCGGGUUCGAGUCCCGUAAGGAGCG, the “yeast fitness (ln)” value is -0.196.
Then GCUCCUUUGGCGUAAUGGUAACGCGUUUCCCUCCUAAGGAGACGAUUGCGGGUUCGAGUCCCGUACGGGUUG, with -0.309; and AUUCCGUUGGCGUAAUGGUAACGCGUCUCCCUCCUAAGGAGAAGACUGCGGGUUCGAGUCCCGUAUGGAGUG, with -0.287; and GUUCCAUUGGCGUAAUGGUAACGCGUCUCCCUCCUAAGGAGACGACUGCGGGUUCGAGUCCCGUACGGGUCG, with -0.224.
Then GUUCCAUUGGCGUAAUGGUAACGCGUCUCCCUCCUAAGGAGACGACUGCGGGUUCGAGUCCCGUACGGAUUG, with -0.266; and GGUCCGUUGGCGUAAUGGUAACGCGUUUCCCUCCUAAGGAGACGAUUGCGGGUUCGAGUCCCGUACGGGACG, with -0.0569; and GUUCCGUUGGCGUAAUGGUAACGCGUUUCCCUCCUAAGGAGAAGAUUGCGGGUUCGAGUCCCGUAAGGAUUG, with -0.13.
Take GUUCCUUUGGCGUAAUGGUAACGCGUCUCCCUCCUAAGGAGACGACUGCGGGUUCGAGUCCCGUAAGGAGUG: the “yeast fitness (ln)” value is -0.177.
Regarding GUUCCUUUGGCGUAAUGGUAACGCGUUUCCCUCCUAAGGAGACGACUGCGGGUUCGAGUCCCGUAUGGGGUG, the “yeast fitness (ln)” value was -0.473.
Then ACUCCGUUGGCGUAAUGGUAACGCGUCUCCCUCCUAAGGAGACGAUUGCGGGUUCGAGUCCCGUAAGGAUUG, with -0.134; and GCUCCGUUGGCGUAAUGGUAACGCGUUUCCCUCCUAAGGAGAAGAUUGCGGGUUCGAGUCCCGUAUGGAGCG, with -0.04.
Consider AUUCCUUUGGCGUAAUGGUAACGCGUCUCCCUCCUAAGGAGACGACUGCGGGUUCGAGUCCCGUAUGGGGUG, for which the “yeast fitness (ln)” value is -0.371.
With AGUCCGUUGGCGUAAUGGUAACGCGUCUCCCUCCUAAGGAGACGAUUGCGGGUUCGAGUCCCGUAAGGGAUG, the “yeast fitness (ln)” value is -0.335.
In the case of GUUCCUUUGGCGUAAUGGUAACGCGUUUCCCUCCUAAGGAGACGAUUGCGGGUUCGAGUCCCGUAAGGAUCG, the “yeast fitness (ln)” value was -0.382.
Under GGUCCGUUGGCGUAAUGGUAACGCGUCUCCCUCCUAAGGAGAAGAUUGCGGGUUCGAGUCCCGUAUGGAACG stands -0.0936; under GGUCCUUUGGCGUAAUGGUAACGCGUCUCCCUCCUAAGGAGAAGAUUGCGGGUUCGAGUCCCGUAUGGAUCG, -0.0168; under GUUCCGUUGGCGUAAUGGUAACGCGUCUCCCUCCUAAGGAGACGACUGCGGGUUCGAGUCCCGUAAGGAACG, -0.0164.
For ACUCCUUUGGCGUAAUGGUAACGCGUUUCCCUCCUAAGGAGACGAUUGCGGGUUCGAGUCCCGUAAGGGUCG, the “yeast fitness (ln)” value is -0.378.
Then AUUCCUUUGGCGUAAUGGUAACGCGUUUCCCUCCUAAGGAGACGAUUGCGGGUUCGAGUCCCGUAUGGAGUG, with -0.596; and GGUCCUUUGGCGUAAUGGUAACGCGUUUCCCUCCUAAGGAGACGAUUGCGGGUUCGAGUCCCGUAAGGGUUG, with -0.386; and ACUCCGUUGGCGUAAUGGUAACGCGUUUCCCUCCUAAGGAGACGAUUGCGGGUUCGAGUCCCGUAUGGAACG, with -0.161.
GUUCCUUUGGCGUAAUGGUAACGCGUCUCCCUCCUAAGGAGACGAUUGCGGGUUCGAGUCCCGUAUGGGACG: the “yeast fitness (ln)” value is -0.261.
Under ACUCCAUUGGCGUAAUGGUAACGCGUUUCCCUCCUAAGGAGACGAUUGCGGGUUCGAGUCCCGUAUGGGUCG stands -0.416; under GCUCCAUUGGCGUAAUGGUAACGCGUCUCCCUCCUAAGGAGACGAUUGCGGGUUCGAGUCCCGUAUGGGAUG, -0.332.
Under GGUCCUUUGGCGUAAUGGUAACGCGUUUCCCUCCUAAGGAGAAGAUUGCGGGUUCGAGUCCCGUAUGGGAUG stands -0.527; under AUUCCGUUGGCGUAAUGGUAACGCGUUUCCCUCCUAAGGAGACGAUUGCGGGUUCGAGUCCCGUACGGGGCG, -0.183; under GUUCCGUUGGCGUAAUGGUAACGCGUUUCCCUCCUAAGGAGACGAUUGCGGGUUCGAGUCCCGUAAGGAAUG, -0.173.
Then GCUCCUUUGGCGUAAUGGUAACGCGUUUCCCUCCUAAGGAGAAGAUUGCGGGUUCGAGUCCCGUAAGGGGUG, with -0.0348; and GCUCCAUUGGCGUAAUGGUAACGCGUCUCCCUCCUAAGGAGACGACUGCGGGUUCGAGUCCCGUAAGGAUCG, with -0.0851; and ACUCCGUUGGCGUAAUGGUAACGCGUUUCCCUCCUAAGGAGACGAUUGCGGGUUCGAGUCCCGUAUGGAGCG, with -0.0953.
With GUUCCAUUGGCGUAAUGGUAACGCGUCUCCCUCCUAAGGAGACGAUUGCGGGUUCGAGUCCCGUAAGGAUCG, the “yeast fitness (ln)” value is -0.119.
Then AGUCCAUUGGCGUAAUGGUAACGCGUCUCCCUCCUAAGGAGACGAUUGCGGGUUCGAGUCCCGUAUGGAUCG, with -0.306.
Take GCUCCUUUGGCGUAAUGGUAACGCGUCUCCCUCCUAAGGAGAAGACUGCGGGUUCGAGUCCCGUAUGGAACG: the “yeast fitness (ln)” value was -0.0417.
Then AUUCCGUUGGCGUAAUGGUAACGCGUCUCCCUCCUAAGGAGACGACUGCGGGUUCGAGUCCCGUAUGGGUCG, with -0.373.
Then GGUCCAUUGGCGUAAUGGUAACGCGUCUCCCUCCUAAGGAGAAGAUUGCGGGUUCGAGUCCCGUAUGGAUUG, with -0.0272; and AUUCCAUUGGCGUAAUGGUAACGCGUUUCCCUCCUAAGGAGACGAUUGCGGGUUCGAGUCCCGUACGGGUCG, with -0.259.
Then GGUCCAUUGGCGUAAUGGUAACGCGUCUCCCUCCUAAGGAGACGAUUGCGGGUUCGAGUCCCGUAUGGGUUG, with -0.379.

For the origin of these results see the RNAGym collection of RNA variant scans (doi:10.1038/s41586-018-0170-7).
